Measurements collected from several papers.
Protocols differ between the studies behind these lines.
Target: MAP/microtubule affinity-regulating kinase 3 (MARK3, Homo sapiens, UniProt P27448)

| SMILES | observed | action | method | cell line | concentration | quantity | value |
| --- | --- | --- | --- | --- | --- | --- | --- |
| CN1CCc2cc(Nc3ncc(C4CC4)c(NCCCNC(=O)C4CCC4)n3)ccc2C1 | enzyme activity | inhibitor | radiometric | – | 1 µM | remaining activity | -4% |
| CNc1cc(Oc2cc(C(=O)Nc3cc(N4CCN(C)CC4)cc(C(F)(F)F)c3)ccc2C)ncn1 | target engagement in cells | inhibitor | chemoproteomics | Huh-7 | 1 µM | inhibition | -18.5% |
| Cc1c(NC(=O)c2cc(C(N)=O)nc3cc(F)ccc23)c(C(F)(F)F)nn1Cc1ccc(C#N)cc1 | cell-free assay | – | competition with immobilised ligand | – | 1 µM | remaining binding | 100% |
| O=C(CSc1nc2nccnc2c(=O)n1CCc1ccccc1)Nc1nccs1 | enzyme activity | inhibitor | – | – | 10 µM | inhibition | 7% |
| Nc1nc(Nc2ccccc2)sc1C(=O)c1c(F)cccc1F | enzyme activity | inhibitor | – | – | 10 µM | remaining activity | 25% |
| Cc1cc(C)c(-n2ccn3nc(-c4cccnc4)cc23)cc1NC(=O)c1cc(C#N)cc(S(F)(F)(F)(F)F)c1 | cell-free assay | – | competition with immobilised ligand | – | 0.1 µM | remaining binding | 85.1% |
| O=C1Nc2ccc(Cl)cc2C1=Cc1cc(Cl)c(O)c(Cl)c1 | cell-free assay | – | – | – | 0.5 µM | remaining signal | 81.1% |
| CN(C)CC#Cc1ccc(OCCCc2sc(N3CCc4cccc(C(=O)Nc5nc6ccccc6s5)c4C3)nc2C(=O)O)c(F)c1 | cell-free assay | – | competition with immobilised ligand | – | 1 µM | remaining binding | 38% |
| c1cc(CN2CCOCC2)cc(Nc2ncc(C3CC3)c(NCCc3c[nH]cn3)n2)c1 | enzyme activity | inhibitor | radiometric | – | 1 µM | remaining activity | 0% |
| c1ccc(CNc2nc(N3CCOc4ccccc43)nc3c2CCCC3)cc1 | target engagement in cells | inhibitor | chemoproteomics | – | 20 mM | inhibition | 3% |
| Cc1nn(CC(F)(F)F)cc1Nc1ncc(C2CC2)c(NCCCNC(=O)C2CCC2)n1 | enzyme activity | inhibitor | radiometric | – | 1 µM | remaining activity | 96% |
| COc1ccc(COc2ccc(Cc3cnc(N)nc3N)cc2OC)cc1 | cell-free assay | – | – | – | 0.5 µM | remaining signal | 103% |
| CC/C(=N\NC(=O)NCc1cccc(O)c1)c1ccc(O)c(C)c1O | enzyme activity | inhibitor | – | – | 0.1 µM | inhibition | -16.8% |
| CN1CC(Oc2cnc(C#N)cc2-c2ccn3nc(NC(=O)C4CC4)cc3c2)C1 | enzyme activity | inhibitor | – | – | 1 µM | inhibition | 17% |
| C[C@H](c1ccnc(Nc2nc3ccc(-c4cc(N(C)C)ncn4)cc3[nH]2)c1)N1CCN(C(=O)CC(F)(F)F)CC1 | cell-free assay | – | competition with immobilised ligand | – | 0.1 µM | remaining binding | 100% |
| CS(=O)(=O)CCNCc1ccc(-c2ccc3ncnc(Nc4ccc(OCc5cccc(F)c5)c(Cl)c4)c3c2)o1 | cell-free assay | – | – | – | 0.5 µM | remaining signal | 95.9% |
| CC1=C(C#N)[C@@H](c2ccc3[nH]nc(C)c3c2)C(C#N)=C(c2ccc(Cl)cc2)N1 | cell-free assay | – | competition with immobilised ligand | – | 1 µM | remaining binding | 100% |
| O=C(NCCCNc1nc(Nc2cccc(CN3CCOCC3)c2)ncc1C1CC1)C1CCC1 | enzyme activity | inhibitor | radiometric | – | 1 µM | remaining activity | -1% |
| Nc1c(C(=O)NCc2ccc(C(=O)NCCCC3CCCCC3)cc2)cnn1-c1ccccc1 | cell-free assay | – | competition with immobilised ligand | – | 0.1 µM | remaining binding | 78% |
| Cc1nn(CC(F)(F)F)cc1Nc1ncc(C2CC2)c(NCc2ccc(S(N)(=O)=O)cc2)n1 | enzyme activity | inhibitor | radiometric | – | 1 µM | remaining activity | 111% |
| O=C(NS(=O)(=O)c1ccc(NCC2CCOCC2)c([N+](=O)[O-])c1)c1ccc(N2CCN(Cc3ccc(C(F)(F)F)cc3-c3ccc(Cl)cc3)CC2)cc1Oc1cnc2[nH]ccc2c1 | cell-free assay | – | competition with immobilised ligand | – | 1 µM | remaining binding | 100% |
| O=C(NCCCNc1nc(Nc2cccc(NC(=O)N3CCCC3)c2)ncc1C1CC1)C1CCC1 | enzyme activity | inhibitor | radiometric | – | 1 µM | remaining activity | 0% |
